Assay [1] concerns Staphylococcus aureus. Kind of assay: Antibacterial activity against methicillin-resistant Staphylococcus aureus ATCC 33591 after 24 hrs by broth microdilution method. The format is functional. The conditions noted are these: ATCC 33591, 24 h. In short, it runs like this:
(§1)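 Broth microdilution following NCCLS M7-A6 (2003), with inoculum at the recommended densities. Isolates were placed into panel wells with an autoinoculator and grown in cation-adjusted Mueller-Hinton broth at 35°C in ambient air for overnight to 24 h. Panels were read by eye, and the MIC was taken as no visible growth.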
Background: Dilution methods test growth across graded concentrations, often in twofold steps.

For assay [2], the system named is Staphylococcus aureus. Put plainly: Antibacterial activity against methicillin-resistant Staphylococcus aureus 78-13607A after 24 hrs by broth microdilution method. In kind it is functional. In short, it runs like this: as §1

Structures are written as SMILES. Values after ≈ are worked out from the molar mass of the structure shown. Some results are limits rather than exact numbers.

Broadly, the MIC is the lowest concentration that inhibits growth of the organism. A higher MIC goes with weaker potency.

In the case of `Cc1onc(-c2ccccc2)c1C(=O)N[C@@H]1C(=O)N2[C@@H]1SC(C)(C)[C@@H]2C(=O)O` [OXACILLIN], the MIC was over 8 µg/mL in the assay on Staphylococcus aureus [1] and 8 µg/mL (≈ 19.9 µM) in the assay with Staphylococcus aureus [2]. In the case of `O=C(N[C@H](CO)[C@H](O)c1ccc([N+](=O)[O-])cc1)C(Cl)Cl` [CHLORAMPHENICOL], the MIC with Staphylococcus aureus [1] is over 16 µg/mL. Turning to `CCCCCCCCCCCCO[C@@H]1O[C@@H](C)[C@H](O[C@@H]2O[C@@H](C)[C@H](OC(C)=O)[C@@H](O[C@@H]3O[C@@H](C)[C@H](OC(C)=O)[C@@H](O[C@@H]4O[C@@H](C)[C@H](O)[C@@H](OC(C)=O)[C@H]4O)[C@H]3OC(C)=O)[C@H]2O)[C@@H](O)[C@H]1O`, the MIC in the assay on Staphylococcus aureus [1] was determined as 8 µg/mL (≈ 8.52 µM); against Staphylococcus aureus [2], 16 µg/mL (≈ 17 µM).

Values taken from ChEMBL document CHEMBL1157314, “Antibacterial, partially acetylated oligorhamnosides from Cleistopholis patens” (2006).
